The results in this text go back to ChEMBL document CHEMBL1221219, “Selective blockade of 2-arachidonoylglycerol hydrolysis produces cannabinoid behavioral effects” (Nat Chem Biol, 2009).

Activity calls are given as the source filed them. The rule behind the calls is not given here.

Experiment [1] deals with T1, Monoglyceride lipase (Mus musculus) (UniProt O35678).
T1 sequence (whole entry): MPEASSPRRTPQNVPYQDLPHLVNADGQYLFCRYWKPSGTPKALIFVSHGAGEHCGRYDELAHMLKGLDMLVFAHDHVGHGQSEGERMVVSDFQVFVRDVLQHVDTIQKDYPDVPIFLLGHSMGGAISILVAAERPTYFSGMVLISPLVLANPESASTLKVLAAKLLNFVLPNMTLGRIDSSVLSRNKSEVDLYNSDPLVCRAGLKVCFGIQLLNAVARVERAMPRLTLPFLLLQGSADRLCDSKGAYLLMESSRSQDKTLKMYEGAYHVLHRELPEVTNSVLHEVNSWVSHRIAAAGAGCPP
The experiment in a line: Inhibition of MAGL in C57B1/6J mouse brain membrane after 30 mins by competitive activity-based protein profiling method. The format is cell membranes. A digest of the protocol: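 Mouse brain membrane proteome (1 mg ml^-1 in PBS) preincubated 30 min at 37°C with inhibitor (1 nM-10 μM). FP-rhodamine then added (2 μM final) for 30 min at room temperature. Reaction quenched in SDS loading buffer, boiled 5 min at 90°C, resolved by SDS-PAGE and read by in-gel fluorescence.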

The target of experiment [2] is T2, Monoacylglycerol lipase ABHD6 (Mus musculus) (UniProt Q8R2Y0).
T2 sequence (whole entry): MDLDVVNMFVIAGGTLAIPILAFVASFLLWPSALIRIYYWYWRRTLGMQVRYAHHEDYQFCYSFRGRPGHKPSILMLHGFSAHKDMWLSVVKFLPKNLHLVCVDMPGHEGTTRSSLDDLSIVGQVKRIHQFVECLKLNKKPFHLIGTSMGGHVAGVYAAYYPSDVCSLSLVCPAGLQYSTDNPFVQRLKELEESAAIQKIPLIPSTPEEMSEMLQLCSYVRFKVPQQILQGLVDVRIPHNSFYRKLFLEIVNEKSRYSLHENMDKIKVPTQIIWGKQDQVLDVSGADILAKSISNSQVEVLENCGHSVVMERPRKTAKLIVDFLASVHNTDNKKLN
The experiment can be described thus: Inhibition of ABHD6 in C57B1/6J mouse brain membrane after 30 mins by competitive activity-based protein profiling method. It counts as cell membranes. The method in brief: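 Mouse brain membrane proteome at 1 mg ml^-1 in PBS was preincubated with inhibitor (1 nM-10 μM) for 30 min at 37°C. FP-rhodamine was then added at 2 μM final for 30 min at room temperature, followed by SDS-PAGE and in-gel fluorescence scanning.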

A further experiment concerns the target T3, Monoglyceride lipase (Rattus norvegicus, UniProt Q8R431).
T3 sequence (Q8R431 whole entry): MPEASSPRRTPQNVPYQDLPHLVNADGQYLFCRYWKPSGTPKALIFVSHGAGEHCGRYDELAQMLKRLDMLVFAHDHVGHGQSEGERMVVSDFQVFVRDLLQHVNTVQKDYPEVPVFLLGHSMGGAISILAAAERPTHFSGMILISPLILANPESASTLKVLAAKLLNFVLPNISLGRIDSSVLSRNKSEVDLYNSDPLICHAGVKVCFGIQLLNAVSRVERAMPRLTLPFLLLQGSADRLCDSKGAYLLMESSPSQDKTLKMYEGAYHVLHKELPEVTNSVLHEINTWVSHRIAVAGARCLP
The experiment in a line: Inhibition of MAGL in Wistar rat brain.

`CN(Cc1cccc(-c2ccncc2)c1)C(=O)Oc1ccc([N+](=O)[O-])cc1`: the inhibition result in experiment [1] and in experiment [2] was “Active” each time.

`COc1ccc(C(c2ccc(OC)cc2)N2CCN(C(=O)Oc3ccc([N+](=O)[O-])cc3)CC2)cc1`: the inhibition entry in experiment [1] and in experiment [2] was “Active” each time.

For the molecule `O=C(Oc1ccc([N+](=O)[O-])cc1)N1CCN(C(c2ccc(F)cc2)c2ccc(F)cc2)CC1`, the inhibition result in experiment [1] and in experiment [2] was “Active” throughout.

The IC50 is the concentration at which inhibition is half-maximal. Higher therefore signals weaker potency. With `O=C(Nc1cccc(-c2ccccc2)c1)OC1CCCCC1`, it took 200 µM to reach half-maximal inhibition against Monoglyceride lipase (IC50).

With `COc1ccc(C(O)(c2ccc(OC)cc2)C2CCN(C(=O)Oc3ccc([N+](=O)[O-])cc3)CC2)cc1`, in experiment [1], the inhibition result was “Active”.
